The source made the active and inactive calls.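 How the source made its calls, unless noted: active means duplicate-averaged activation above buffer control mean plus 5 SD of those controls; inactive means the rest.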

System in one assay: not listed separately
Nature of the assay: nonspecific flux increase, KCNQ1-free cells – parental CHO cells, counter-screen for KCNQ1 potentiator project (AID 493006). Conditions: parental CHO-K1 cells, FluxOR thallium flux, at 10 µM; active compounds read high. Put shortly:
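Assay system: Untransfected host CHO-K1 cells with FluxOR thallium dye | Probe or stimulus: Potassium/thallium depolarization pulse | Schedule: Overnight 37 °C plating, 90 min RT dye, 20 min compound | Detection: Kinetic thallium-flux fluorescence | Read-out: Max-minus-min fluorescence over baseline, percent of buffer-to-R-L3 span | Benchmarks: Low control buffer, high control R-L3 activator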
For orientation: Counterscreens check selectivity or assay interference.
Consider `O=C(O)CSc1cc(NS(=O)(=O)c2ccc(Br)cc2)c2ccccc2c1O`, for which the result was inactive.
For the compound `Oc1c(N=NC(=S)Nc2ccccc2F)c2ccccc2n1Cc1ccccc1`, the activation was 143% (active).
As to `CC1(C)Cc2c(sc(/N=C/N3CCCCCC3)c2C#N)C(C)(C)N1`, the outcome was inactive.
Turning to `Cc1ccccc1NC(=S)NC(=O)c1cc(-c2ccccc2)nc2ccccc12`, the activation was 151% (active).
For `Cc1ccc(O)c(C(=O)CC(=O)c2ccc(Cl)cc2)c1`, the outcome was inactive.
`Cc1cccc(NC(=S)NNC(=O)c2csc3c2CCC(C)C3)c1` (stereo not given): the activation was 193% (active).
With `COc1ccc(C)cc1NC(=O)C1C2C=CC(C2)C1C(=O)O` (stereo not given), the result was inactive.
As for `CCOc1ccc(/C=C2/SC(=O)NC2=S)cc1`, the activation was 425% (active).
Turning to `O=C(c1ccc(Cl)cc1)c1c[nH]c(C(=O)C(Cl)(Cl)Cl)c1`, the result was inactive.
For `CCOC(=O)Cc1csc(NC(=O)CSc2nnnn2-c2ccc(C)cc2C)n1`, the outcome was inactive.
In the case of `CN(C)CCCNc1nc2sc3c(c2c(=O)n1CCc1ccccc1)CCCCC3`, the result was inactive.
The same measure, in the same setting: next, `CCOc1ccc2c(c1)C(NC(C)=O)C(=O)N2CCN1CCOCC1` (stereo not given): “inactive”.
Regarding `S=c1nc(-c2ccc(Br)cc2)[nH]c2ccccc12`, the activation was 572% (active).
Consider `CCOC(=O)C1(CC2CCCCO2)CCN(Cc2cc3ccccc3[nH]2)CC1` (stereo not given), for which the outcome was inactive.
As for `O=C(COc1ccccc1[N+](=O)[O-])Nc1cccnc1`, the activation was 186% (active).
As to `CCc1ccc2c(c1)c(N=NC1=NC(=O)CS1)c(O)n2C`, the activation was 162% (active).
The same measure, in the same setting: next, `S=c1nc(C2CCCCC2)[nH]c2ccccc12`: 138% (active).
For the compound `CCSC(=S)c1c(C)[nH]n(-c2ccccc2)c1=O`, the activation is 164% (active).
On to `CC(C)c1nc(Cl)c(C#N)c2c1CCC2`, for which the outcome was inactive.
As for `COCCOC(=O)N/C=C\c1nc2ccccc2c(=O)[nH]1`, the result was inactive.
Turning to `Cc1cc(C)n(CC(=O)N2CCCC(N3CCN(c4ccccc4C)CC3)C2)n1` (stereo not given), the activation was 174% (active).
Take `Cn1c(=O)c2c3c(sc2n2c(SCC(N)=O)nnc12)CC(C(C)(C)C)CC3` (stereo not given): the result was inactive.
In the case of `CN(Cc1cn[nH]c1-c1ccc2c(c1)OCO2)C1CCOCC1`, the result was inactive.
Take `C=CCn1c(-c2cc(-c3ccc(C)cc3)nc3ccccc23)n[nH]c1=S`: the activation is 138% (active).
Still for that read-out and setting: next, `COc1ccc(C(=O)CC(=O)C(=O)Nc2ccc(C)c(Cl)c2)cc1`: 138% (active).
In the case of `CN1C(=O)C2(Oc3ccccc3C3CC(c4ccccc4)=NN32)c2ccccc21` (stereo not given), the result was inactive.
Same read-out and setting: as for `C/C(=N\NC(=O)c1cccc(F)c1)c1ccc(Br)s1`, the entry is “inactive”.
As to `O=C(NC(=S)Nc1ccccc1N1CCCC1)c1ccccc1Br`, the activation was 179% (active).
As for `CCOc1ccc(NC(=O)CN(C)C(=O)c2c(-c3c(F)cccc3Cl)noc2C)cc1OCC`, the result was inactive.
For `COc1cc(-c2nnc(COC(=O)c3cccn3C)o2)cc(OC)c1OC`, the outcome was inactive.
For the compound `COc1cccc(C2=NOC(C(=O)NCc3cccs3)C2)c1` (stereo not given), the outcome was inactive.
In the case of `Cc1ccc(-c2cc(-c3n[nH]c(=S)o3)c3ccccc3n2)cc1`, the activation is 468% (active).
For `COc1ccccc1-c1cc(C(=O)Nc2cccnc2)no1`, the activation is 314% (active).
For the compound `Nc1nc(C23CC4CC(CC(C4)C2)C3)cs1`, the result was inactive.
On to `CC(C)NC(=O)C1CCN(c2ccc(S(=O)(=O)N3CCOCC3)cc2Cl)CC1`, for which the result was inactive.
Take `COC(=O)c1ccc(NC(=S)NC(=O)c2c(Cl)cnn2C)cc1`: the activation is 142% (active).
Regarding `Cc1ccc(O)c(C(=O)CC(=O)c2cccc(F)c2)c1`, the outcome was inactive.
For the compound `Cc1ccc(C)c(NC(=S)NC(=O)c2cncc(Br)c2)c1`, the outcome was inactive.
Still for that read-out and setting: as for `Cc1cccc2sc(N(CCCN(C)C)C(=O)CCS(=O)(=O)c3ccccc3)nc12`, the entry is “inactive”; as for `O=C(Nc1cccc(S(=O)(=O)NC2=NCCC2)c1)c1c(F)cccc1Cl`, “inactive”.

The target in the next assay is Potassium voltage-gated channel subfamily KQT member 1 (Homo sapiens) (UniProt P51787). Nature of the assay: enhancement of KCNQ1 channel thallium flux – FluxOR thallium flux, CHO cells, duplicates, confirmation (AID 493007;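 active means potentiation averaged over duplicate wells exceeding buffer-only control mean by more than 3 SD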;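 on outcome: cells depolarized by a potassium plus thallium sulfate stimulus after compound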). Conditions: KCNQ1 cell line, FluxOR thallium flux fluorescence, at 10 µM; active compounds read high, % of reference activator effect, buffer zero. In short, it runs like this: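 Material: KCNQ1-expressing CHO cell line; Incubation: FluxOR dye loading 90 min, compound exposure 20 min, room temperature; Detection: FluxOR Tl+ flux fluorescence, 10 s baseline plus 110 s recording; Read-out: percent activation between buffer and R-L3 responses; Control set: buffer-only wells as 0% and R-L3 activator as 100%; Replication: duplicate wells per compound.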
Sequence of Potassium voltage-gated channel subfamily KQT member 1 (Homo sapiens) (P51787 whole entry, looked up): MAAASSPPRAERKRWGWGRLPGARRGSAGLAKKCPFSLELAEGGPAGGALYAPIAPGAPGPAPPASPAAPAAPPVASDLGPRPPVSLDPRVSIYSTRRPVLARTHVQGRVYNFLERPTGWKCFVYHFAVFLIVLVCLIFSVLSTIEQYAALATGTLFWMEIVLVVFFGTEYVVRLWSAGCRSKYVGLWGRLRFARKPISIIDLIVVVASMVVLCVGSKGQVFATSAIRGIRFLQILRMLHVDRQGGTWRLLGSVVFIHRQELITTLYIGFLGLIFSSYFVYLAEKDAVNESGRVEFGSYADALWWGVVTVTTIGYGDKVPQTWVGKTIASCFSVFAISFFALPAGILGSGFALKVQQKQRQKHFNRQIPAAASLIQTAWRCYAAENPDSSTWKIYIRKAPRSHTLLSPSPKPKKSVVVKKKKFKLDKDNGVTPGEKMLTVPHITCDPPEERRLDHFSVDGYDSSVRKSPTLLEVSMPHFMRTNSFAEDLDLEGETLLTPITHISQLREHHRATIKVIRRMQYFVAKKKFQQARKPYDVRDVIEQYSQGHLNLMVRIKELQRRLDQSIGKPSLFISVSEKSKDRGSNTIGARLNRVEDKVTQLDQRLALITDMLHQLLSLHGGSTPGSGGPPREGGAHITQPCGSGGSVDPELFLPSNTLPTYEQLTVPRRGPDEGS
Take `O=C(O)CSc1cc(NS(=O)(=O)c2ccc(Br)cc2)c2ccccc2c1O`: the outcome was inactive.
On to `Oc1c(N=NC(=S)Nc2ccccc2F)c2ccccc2n1Cc1ccccc1`, for which the potentiation was 49% (active).
With `CC1(C)Cc2c(sc(/N=C/N3CCCCCC3)c2C#N)C(C)(C)N1`, the outcome was inactive.
Consider `Cc1ccccc1NC(=S)NC(=O)c1cc(-c2ccccc2)nc2ccccc12`, for which the potentiation is 53% (active).
`Cc1ccc(O)c(C(=O)CC(=O)c2ccc(Cl)cc2)c1`: the result was inactive.
As for `Cc1cccc(NC(=S)NNC(=O)c2csc3c2CCC(C)C3)c1` (stereo not given), the potentiation is 86% (active).
As to `COc1ccc(C)cc1NC(=O)C1C2C=CC(C2)C1C(=O)O` (stereo not given), the result was inactive.
Take `CCOc1ccc(/C=C2/SC(=O)NC2=S)cc1`: the potentiation was 138% (active).
As to `O=C(c1ccc(Cl)cc1)c1c[nH]c(C(=O)C(Cl)(Cl)Cl)c1`, the outcome was inactive.
The same measure, in the same setting: as for `CCOC(=O)Cc1csc(NC(=O)CSc2nnnn2-c2ccc(C)cc2C)n1`, the entry is “inactive”; as for `CN(C)CCCNc1nc2sc3c(c2c(=O)n1CCc1ccccc1)CCCCC3`, “inactive”; as for `CCOc1ccc2c(c1)C(NC(C)=O)C(=O)N2CCN1CCOCC1` (stereo not given), “inactive”.
Regarding `S=c1nc(-c2ccc(Br)cc2)[nH]c2ccccc12`, the potentiation is 188% (active).
As to `CCOC(=O)C1(CC2CCCCO2)CCN(Cc2cc3ccccc3[nH]2)CC1` (stereo not given), the outcome was inactive.
With `O=C(COc1ccccc1[N+](=O)[O-])Nc1cccnc1`, the potentiation is 41.5% (active).
On to `CCc1ccc2c(c1)c(N=NC1=NC(=O)CS1)c(O)n2C`, for which the potentiation is 30% (active).
On to `S=c1nc(C2CCCCC2)[nH]c2ccccc12`, for which the potentiation was 22.5% (active).
Same read-out and setting: as for `CCSC(=S)c1c(C)[nH]n(-c2ccccc2)c1=O`, the figure is 30% (active).
As for `CC(C)c1nc(Cl)c(C#N)c2c1CCC2`, the outcome was inactive.
Consider `COCCOC(=O)N/C=C\c1nc2ccccc2c(=O)[nH]1`, for which the outcome was inactive.
Regarding `Cc1cc(C)n(CC(=O)N2CCCC(N3CCN(c4ccccc4C)CC3)C2)n1` (stereo not given), the potentiation was 79% (active).
With `Cn1c(=O)c2c3c(sc2n2c(SCC(N)=O)nnc12)CC(C(C)(C)C)CC3` (stereo not given), the result was inactive.
Consider `CN(Cc1cn[nH]c1-c1ccc2c(c1)OCO2)C1CCOCC1`, for which the outcome was inactive.
As for `C=CCn1c(-c2cc(-c3ccc(C)cc3)nc3ccccc23)n[nH]c1=S`, the potentiation is 108% (active).
The same measure, in the same setting: next, `COc1ccc(C(=O)CC(=O)C(=O)Nc2ccc(C)c(Cl)c2)cc1`: 26% (active).
As for `CN1C(=O)C2(Oc3ccccc3C3CC(c4ccccc4)=NN32)c2ccccc21` (stereo not given), the outcome was inactive.
The same measure, in the same setting: as for `C/C(=N\NC(=O)c1cccc(F)c1)c1ccc(Br)s1`, the entry is “inactive”.
Regarding `O=C(NC(=S)Nc1ccccc1N1CCCC1)c1ccccc1Br`, the potentiation is 55% (active).
Take `CCOc1ccc(NC(=O)CN(C)C(=O)c2c(-c3c(F)cccc3Cl)noc2C)cc1OCC`: the result was inactive.
On to `COc1cc(-c2nnc(COC(=O)c3cccn3C)o2)cc(OC)c1OC`, for which the result was inactive.
For the compound `COc1cccc(C2=NOC(C(=O)NCc3cccs3)C2)c1` (stereo not given), the outcome was inactive.
For `Cc1ccc(-c2cc(-c3n[nH]c(=S)o3)c3ccccc3n2)cc1`, the potentiation was 260% (active).
Still for that read-out and setting: next, `COc1ccccc1-c1cc(C(=O)Nc2cccnc2)no1`: 112% (active).
In the case of `Nc1nc(C23CC4CC(CC(C4)C2)C3)cs1`, the result was inactive.
As for `CC(C)NC(=O)C1CCN(c2ccc(S(=O)(=O)N3CCOCC3)cc2Cl)CC1`, the outcome was inactive.
Regarding `COC(=O)c1ccc(NC(=S)NC(=O)c2c(Cl)cnn2C)cc1`, the potentiation is 26% (active).
As to `Cc1ccc(O)c(C(=O)CC(=O)c2cccc(F)c2)c1`, the potentiation was 24% (active).
As for `Cc1ccc(C)c(NC(=S)NC(=O)c2cncc(Br)c2)c1`, the potentiation was 18.5% (active).
As to `Cc1cccc2sc(N(CCCN(C)C)C(=O)CCS(=O)(=O)c3ccccc3)nc12`, the result was inactive.
Same read-out and setting: as for `O=C(Nc1cccc(S(=O)(=O)NC2=NCCC2)c1)c1c(F)cccc1Cl`, the entry is “inactive”.

For the origin of these results see PubChem BioAssay.
